Source: ChEMBL document CHEMBL1124057, “Synthesis of arginine-vasopressins, modified in positions 1 and 2, as antagonists of the vasopressor response to the parent hormone” (J Med Chem, 1988)
*1 amine or outer side, *2 acyl side, *3 side chain or, on linkers, in order; H or OH if unused. Where a SMILES comes first, the peptide text is derived from it. Bridges are numbered along the chain shown (N, C = ends). [ ]: non-standard residue; d: D form. X9 = O=C(CC1(S[*:3])CCC(c2ccccc2)CC1)[C@H](Cc1ccc(O)cc1)N([C@@H](Cc1ccccc1)C(=O)[*:2])[*:1]; X5 = CN1CCC(CC(=O)[C@H](Cc2ccc(O)cc2)N([C@@H](Cc2ccccc2)C(=O)[*:2])[*:1])(S[*:3])CC1; X8 = CC1CCC(CC(=O)[C@H](Cc2ccc(O)cc2)N([C@@H](Cc2ccccc2)C(=O)[*:2])[*:1])(S[*:3])CC1; X1 = CC(C)(C)C1CCC(CC(=O)[*:1])(S[*:2])CC1; X4 = O=C(CC1(S[*:2])CCC(c2ccccc2)CC1)[*:1]; X2 = CC1CCC(CC(=O)[*:1])(S[*:2])CC1; X3 = CN1CCC(CC(=O)[*:1])(S[*:2])CC1; X6 = O=C(CC1(S[*:2])CCCCC1)[*:1]

Legend:
Rattus norvegicus [1] = assay: Antidiuretic potency was tested in rat by intravenous injection and the change of conductivity of secreted urine was measured (agonistic experiment); type: functional
In short: (§1)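 Antidiuretic assay in anesthetized female Sprague-Dawley rats, with compounds given by intravenous injection. The change in conductivity of secreted urine was the effect parameter in both agonist and antagonist runs. Arginine-vasopressin (408 IU/mg) was the standard for agonism and the agonist in antagonism runs.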

Rattus norvegicus [2] = species on record: Rattus norvegicus; assay: Antagonist activity expressed as the effective dose that reduces the response to 2x units to equal response to 1x units of agonist (vasopressor assay); type: functional
In short: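 Vasopressor antagonism measured in anesthetized, dibenamine-treated rats, with arginine-vasopressin (408 IU/mg) as the challenging agonist. Potency is given as the effective dose (ED), the antagonist dose in nmol/kg body weight.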

Rattus norvegicus [3] = assay: Agonistic activity was determined according to a four-point dosage schedule in anesthetized rat (vasopressor assay); type: functional
Rattus norvegicus [4] = assay: Antidiuretic potency was tested in rat by intravenous injection and the change of conductivity of secreted urine was measured (antagonistic experiment); type: functional; in short: as §1
[5] = The time for complete recovery of the AVP effect was measured; type: ADME
Rattus norvegicus [6] = assay: Antidiuretic potency was tested in rat by intravenous injection and the change of conductivity of secreted urine was measured (antagonistic experiment); Weak, inconsistent; type: functional, organism-based; in short: as §1

| Compound | Agonism (Rattus norvegicus [1]) | ED (Rattus norvegicus [2]) | Agonism (Rattus norvegicus [3]) | Time [5] | also measured |
| --- | --- | --- | --- | --- | --- |
| CC1CCC2(CC1)CC(=O)N[C@@H](Cc1ccc(O)cc1)C(=O)N[C@@H](Cc1ccccc1)C(=O)N[C@@H](CCC(N)=O)C(=O)N[C@@H](CC(N)=O)C(=O)N[C@H](C(=O)N1CCC[C@H]1C(=O)N[C@@H](CCCN=C(N)N)C(=O)NCC(N)=O)CSS2 (some centres undefined) (YFQNCPRG-NH2; linker N-5 via X2) [listing 1 of 2 here] | 0.14 IU mg-1 | 1.04 nmol/kg | 0 IU mg-1 |  |  |
| CC(C)(C)C1CCC2(CC1)CC(=O)N[C@@H](Cc1ccc(O)cc1)C(=O)N[C@@H](Cc1ccccc1)C(=O)N[C@@H](CCC(N)=O)C(=O)N[C@@H](CC(N)=O)C(=O)N[C@H](C(=O)N1CCC[C@H]1C(=O)N[C@@H](CCCN=C(N)N)C(=O)NCC(N)=O)CSS2 (some centres undefined) (YFQNCPRG-NH2; linker N-5 via X1) [listing 1 of 2 here] | 0.13 IU mg-1 | 2 nmol/kg | 0.04 IU mg-1 |  | Antagonism (Rattus norvegicus [4]): 0 |
| COc1ccc(C[C@@H]2NC(=O)CC3(CCN(C)CC3)SSC[C@@H](C(=O)N3CCC[C@H]3C(=O)N[C@@H](CCCN=C(N)N)C(=O)NCC(N)=O)NC(=O)[C@H](CC(N)=O)NC(=O)[C@H](CCC(N)=O)NC(=O)[C@H](Cc3ccccc3)NC2=O)cc1 (Y(Me)FQNCPRG-NH2; linker N-5 via X3) [listing 1 of 2 here] | 0.23 IU mg-1 | 3.6 nmol/kg | 0 IU mg-1 |  |  |
| COc1ccc(C[C@@H]2NC(=O)CC3(CCCCC3)SSC[C@@H](C(=O)N3CCC[C@H]3C(=O)N[C@@H](CCCN=C(N)N)C(=O)NCC(N)=O)NC(=O)[C@H](CC(N)=O)NC(=O)[C@H](CCC(N)=O)NC(=O)[C@H](Cc3ccccc3)NC2=O)cc1 (Y(Me)FQNCPRG-NH2; linker N-5 via X6) [listing 1 of 2 here] |  |  | 0 IU mg-1 |  |  |
| COc1ccc(C[C@@H]2NC(=O)CC3(CCC(C)CC3)SSC[C@@H](C(=O)N3CCC[C@H]3C(=O)N[C@@H](CCCN=C(N)N)C(=O)NCC(N)=O)NC(=O)[C@H](CC(N)=O)NC(=O)[C@H](CCC(N)=O)NC(=O)[C@H](Cc3ccccc3)NC2=O)cc1 (some centres undefined) (Y(Me)FQNCPRG-NH2; linker N-5 via X2) [listing 1 of 2 here] | 0.7 IU mg-1 | 1.5 nmol/kg | 0 IU mg-1 |  | Antagonism (Rattus norvegicus [4]): 0 |
| COc1ccc(C[C@@H]2NC(=O)CC3(CCC(C)CC3)SSC[C@@H](C(=O)N3CCC[C@H]3C(=O)N[C@@H](CCCN=C(N)N)C(=O)NCC(N)=O)NC(=O)[C@H](CC(N)=O)NC(=O)[C@H](CCC(N)=O)NC(=O)[C@H](Cc3ccccc3)NC2=O)cc1 (some centres undefined) (Y(Me)FQNCPRG-NH2; linker N-5 via X2) [listing 2 of 2 here] |  |  |  | > 140 min |  |
| COc1ccc(C[C@@H]2NC(=O)CC3(CCC(C(C)(C)C)CC3)SSC[C@@H](C(=O)N3CCC[C@H]3C(=O)N[C@@H](CCCN=C(N)N)C(=O)NCC(N)=O)NC(=O)[C@H](CC(N)=O)NC(=O)[C@H](CCC(N)=O)NC(=O)[C@H](Cc3ccccc3)NC2=O)cc1 (some centres undefined) (Y(Me)FQNCPRG-NH2; linker N-5 via X1) [listing 1 of 2 here] |  |  |  | > 115 min |  |
| NC(=O)CC[C@@H]1NC(=O)[C@H](Cc2ccccc2)NC(=O)[C@H](Cc2ccc(O)cc2)NC(=O)CC2(CCC(c3ccccc3)CC2)SSC[C@@H](C(=O)N2CCC[C@H]2C(=O)N[C@@H](CCCN=C(N)N)C(=O)NCC(N)=O)NC(=O)[C@H](CC(N)=O)NC1=O (some centres undefined) (YFQNCPRG-NH2; linker N-5 via X4) [listing 1 of 2 here] |  |  |  | > 180 min |  |
| CC(C)(C)C1CCC2(CC1)CC(=O)N[C@@H](Cc1ccc(O)cc1)C(=O)N[C@@H](Cc1ccccc1)C(=O)N[C@@H](CCC(N)=O)C(=O)N[C@@H](CC(N)=O)C(=O)N[C@H](C(=O)N1CCC[C@H]1C(=O)N[C@@H](CCCN=C(N)N)C(=O)NCC(N)=O)CSS2 (some centres undefined) (YFQNCPRG-NH2; linker N-5 via X1) [listing 2 of 2 here] |  |  |  | 125 min |  |
| COc1ccc(C[C@@H]2NC(=O)CC3(CCC(c4ccccc4)CC3)SSC[C@@H](C(=O)N3CCC[C@H]3C(=O)N[C@@H](CCCN=C(N)N)C(=O)NCC(N)=O)NC(=O)[C@H](CC(N)=O)NC(=O)[C@H](CCC(N)=O)NC(=O)[C@H](Cc3ccccc3)NC2=O)cc1 (some centres undefined) (Y(Me)FQNCPRG-NH2; linker N-5 via X4) [listing 1 of 2 here] | 1.6 IU mg-1 | 2 nmol/kg | 0 IU mg-1 |  |  |
| CN1CCC2(CC1)CC(=O)[C@H](Cc1ccc(O)cc1)N[C@@H](Cc1ccccc1)C(=O)N[C@@H](CCC(N)=O)C(=O)N[C@@H](CC(N)=O)C(=O)N[C@H](C(=O)N1CCC[C@H]1C(=O)N[C@@H](CCCN=C(N)N)C(=O)NCC(N)=O)CSS2 (H-[X5]QNCPRG-NH2; disulfide 1-4) | 0.87 IU mg-1 | 0 nmol/kg | 0.4 IU mg-1 |  | Antagonism (Rattus norvegicus [4]): 0 |
| NC(=O)CC[C@@H]1NC(=O)[C@H](Cc2ccccc2)NC(=O)[C@H](Cc2ccc(O)cc2)NC(=O)CC2(CCC(c3ccccc3)CC2)SSC[C@@H](C(=O)N2CCC[C@H]2C(=O)N[C@@H](CCCN=C(N)N)C(=O)NCC(N)=O)NC(=O)[C@H](CC(N)=O)NC1=O (some centres undefined) (YFQNCPRG-NH2; linker N-5 via X4) [listing 2 of 2 here] | 0.44 IU mg-1 | 2 nmol/kg | 0 IU mg-1 |  |  |
| CC1CCC2(CC1)CC(=O)N[C@@H](Cc1ccc(O)cc1)C(=O)N[C@@H](Cc1ccccc1)C(=O)N[C@@H](CCC(N)=O)C(=O)N[C@@H](CC(N)=O)C(=O)N[C@H](C(=O)N1CCC[C@H]1C(=O)N[C@@H](CCCN=C(N)N)C(=O)NCC(N)=O)CSS2 (some centres undefined) (YFQNCPRG-NH2; linker N-5 via X2) [listing 2 of 2 here] |  |  |  | 214 min |  |
| COc1ccc(C[C@@H]2NC(=O)CC3(CCC(c4ccccc4)CC3)SSC[C@@H](C(=O)N3CCC[C@H]3C(=O)N[C@@H](CCCN=C(N)N)C(=O)NCC(N)=O)NC(=O)[C@H](CC(N)=O)NC(=O)[C@H](CCC(N)=O)NC(=O)[C@H](Cc3ccccc3)NC2=O)cc1 (some centres undefined) (Y(Me)FQNCPRG-NH2; linker N-5 via X4) [listing 2 of 2 here] |  |  |  | > 180 min |  |
| NC(=O)CC[C@@H]1NC(=O)[C@H](Cc2ccccc2)N[C@@H](Cc2ccc(O)cc2)C(=O)CC2(CCC(c3ccccc3)CC2)SSC[C@@H](C(=O)N2CCC[C@H]2C(=O)N[C@@H](CCCN=C(N)N)C(=O)NCC(N)=O)NC(=O)[C@H](CC(N)=O)NC1=O (some centres undefined) (H-[X9]QNCPRG-NH2; disulfide 1-4) |  |  |  |  | Antagonism (Rattus norvegicus [6]): Weak |
| COc1ccc(C[C@@H]2NC(=O)CC3(CCCCC3)SSC[C@@H](C(=O)N3CCC[C@H]3C(=O)N[C@@H](CCCN=C(N)N)C(=O)NCC(N)=O)NC(=O)[C@H](CC(N)=O)NC(=O)[C@H](CCC(N)=O)NC(=O)[C@H](Cc3ccccc3)NC2=O)cc1 (Y(Me)FQNCPRG-NH2; linker N-5 via X6) [listing 2 of 2 here] |  |  |  | 126 min |  |
| COc1ccc(C[C@@H]2NC(=O)CC3(CCN(C)CC3)SSC[C@@H](C(=O)N3CCC[C@H]3C(=O)N[C@@H](CCCN=C(N)N)C(=O)NCC(N)=O)NC(=O)[C@H](CC(N)=O)NC(=O)[C@H](CCC(N)=O)NC(=O)[C@H](Cc3ccccc3)NC2=O)cc1 (Y(Me)FQNCPRG-NH2; linker N-5 via X3) [listing 2 of 2 here] |  |  |  | 110 min |  |
| CC1CCC2(CC1)CC(=O)[C@H](Cc1ccc(O)cc1)N[C@@H](Cc1ccccc1)C(=O)N[C@@H](CCC(N)=O)C(=O)N[C@@H](CC(N)=O)C(=O)N[C@H](C(=O)N1CCC[C@H]1C(=O)N[C@@H](CCCN=C(N)N)C(=O)NCC(N)=O)CSS2 (some centres undefined) (H-[X8]QNCPRG-NH2; disulfide 1-4) |  |  |  |  | Antagonism (Rattus norvegicus [6]): Weak |
| COc1ccc(C[C@@H]2NC(=O)CC3(CCC(C(C)(C)C)CC3)SSC[C@@H](C(=O)N3CCC[C@H]3C(=O)N[C@@H](CCCN=C(N)N)C(=O)NCC(N)=O)NC(=O)[C@H](CC(N)=O)NC(=O)[C@H](CCC(N)=O)NC(=O)[C@H](Cc3ccccc3)NC2=O)cc1 (some centres undefined) (Y(Me)FQNCPRG-NH2; linker N-5 via X1) [listing 2 of 2 here] | 0.095 IU mg-1 | 1 nmol/kg | 0 IU mg-1 |  | Antagonism (Rattus norvegicus [4]): 0 |
